In brackets after ≈: the same amount, converted by molar mass.
Key:
[1] = molecular target: T1, P450 sterol 14-alpha-demethylase (Penicillium digitatum, UniProt E3SW77); assay: Binding affinity to Penicillium digitatum CYP51
T1 sequence (E3SW77 whole entry): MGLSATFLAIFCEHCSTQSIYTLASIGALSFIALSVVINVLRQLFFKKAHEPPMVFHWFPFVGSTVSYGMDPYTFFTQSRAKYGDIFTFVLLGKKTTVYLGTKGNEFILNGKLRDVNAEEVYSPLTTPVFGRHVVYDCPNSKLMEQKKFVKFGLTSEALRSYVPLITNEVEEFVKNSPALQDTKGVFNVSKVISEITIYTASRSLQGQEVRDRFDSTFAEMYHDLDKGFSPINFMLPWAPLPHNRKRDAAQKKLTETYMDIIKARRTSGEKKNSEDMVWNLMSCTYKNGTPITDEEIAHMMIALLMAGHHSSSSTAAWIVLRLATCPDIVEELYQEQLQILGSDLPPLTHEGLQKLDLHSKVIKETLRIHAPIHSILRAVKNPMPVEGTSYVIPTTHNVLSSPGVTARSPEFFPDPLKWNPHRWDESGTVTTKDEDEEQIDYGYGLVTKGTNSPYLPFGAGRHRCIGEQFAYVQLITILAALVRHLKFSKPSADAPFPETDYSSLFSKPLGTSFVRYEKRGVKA
Procedure, shortened: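 Recombinant His-tagged P. digitatum CYP51 from E. coli BL21(DE3), Ni-NTA purified, in 100 mM PBS pH 7.2. Difference spectra at 350−500 nm were recorded 1 min after adding compound at room temperature, with DMSO below 0.5%. Kd came from a Hanes−Woolf plot of [I] versus [I]/ΔA, using Amax from the saturated absorbance shift.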

Penicillium digitatum [2] = assay: Fungicidal activity against Penicillium digitatum assessed as inhibition of mycelium measured after 48 hr; type: functional, organism-based
Procedure, shortened: (§1)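 Poisoned-agar test on P. digitatum. Compounds in DMSO were mixed into molten agar at about 45–50 °C, at 1–50 μg/mL. Blank medium was the control. 5 mm plugs taken from the margins of actively growing mycelial colonies were placed at plate centres. Plates were run in triplicate at 26 °C in darkness. Colony diameter was read at 48 h; inhibition % = (control − treated diameter)/control diameter.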

Penicillium digitatum [3] = assay: Fungicidal activity against Penicillium digitatum assessed as inhibition of mycelium at 1 ug/ml measured after 48 hr; type: functional; procedure, shortened: as §1
Penicillium digitatum [4] = assay: Fungicidal activity against Penicillium digitatum assessed as inhibition of mycelium at 50 ug/ml measured after 48 hr; type: functional; procedure, shortened: as §1
Penicillium digitatum [5] = assay: Fungicidal activity against Penicillium digitatum assessed as inhibition of mycelium at 25 ug/ml measured after 48 hr; type: functional; procedure, shortened: as §1
Penicillium digitatum [6] = assay: Fungicidal activity against Penicillium digitatum assessed as inhibition of mycelium at 10 ug/ml measured after 48 hr; type: functional; procedure, shortened: as §1
Penicillium digitatum [7] = assay: Fungicidal activity against Penicillium digitatum assessed as inhibition of mycelium at 5 ug/ml measured after 48 hr; type: functional; procedure, shortened: as §1
Penicillium digitatum [8] = assay: Antifungal activity against Penicillium digitatum assessed as growth inhibition

In the case of `CC(=O)CC1c2ccccc2N=C(n2ccnc2)N1c1ccc(Cl)cc1` (configuration not stated), the Kd [1] is reported as 2.91 µM, the IC50 (Penicillium digitatum [2]) is reported as 10.4 µg/mL (≈ 28.5 µM) and the inhibition at 1 µg/mL (Penicillium digitatum [3]) is reported as 0%. It also gave an inhibition at 50 µg/mL (Penicillium digitatum [4]) of 100%, an inhibition at 25 µg/mL (Penicillium digitatum [5]) of 100% and an inhibition at 10 µg/mL (Penicillium digitatum [6]) of 35%. It also gave an inhibition at 5 µg/mL (Penicillium digitatum [7]) of 14% and an IC50 (Penicillium digitatum [8]) of 28.5 µM.
`CCCCN1C(n2ccnc2)=Nc2ccccc2C1CC(C)=O` (configuration not stated) was tested, and the Kd [1] was 13.3 µM, the IC50 (Penicillium digitatum [2]) was 15.6 µg/mL (≈ 50.2 µM) and the inhibition at 1 µg/mL (Penicillium digitatum [3]) was 5%. For the same compound, the inhibition at 50 µg/mL (Penicillium digitatum [4]) was 100%, the inhibition at 25 µg/mL (Penicillium digitatum [5]) was 57% and the inhibition at 10 µg/mL (Penicillium digitatum [6]) was 29%. It also gave an inhibition at 5 µg/mL (Penicillium digitatum [7]) of 14% and an IC50 (Penicillium digitatum [8]) of 50.2 µM.
`CC(=O)CC1c2ccccc2N=C(n2cncn2)N1c1ccccc1` (configuration not stated) was tested, and the IC50 (Penicillium digitatum [2]) was 129 µg/mL (≈ 389 µM), the inhibition at 1 µg/mL (Penicillium digitatum [3]) was 0% and the inhibition at 50 µg/mL (Penicillium digitatum [4]) was 24%. It also gave an inhibition at 10 µg/mL (Penicillium digitatum [6]) of 11% and an inhibition at 5 µg/mL (Penicillium digitatum [7]) of 0%.
With `CC(C)(C)C(=O)C(Oc1ccc(Cl)cc1)n1cncn1` (configuration not stated) [TRIADIMEFON] the inhibition at 1 µg/mL (Penicillium digitatum [3]) was 0%, the inhibition at 50 µg/mL (Penicillium digitatum [4]) was 100% and the inhibition at 25 µg/mL (Penicillium digitatum [5]) was 100%. The inhibition at 10 µg/mL (Penicillium digitatum [6]) was 60% and the inhibition at 5 µg/mL (Penicillium digitatum [7]) was 27%.
In the case of `Cc1cccc(N2C(n3cncn3)=Nc3ccccc3C2CC(=O)C(C)(C)C)c1` (configuration not stated), the IC50 (Penicillium digitatum [2]) is reported as 67.1 µg/mL (≈ 173 µM), the inhibition at 1 µg/mL (Penicillium digitatum [3]) is reported as 0% and the inhibition at 50 µg/mL (Penicillium digitatum [4]) is reported as 40%. It also gave an inhibition at 10 µg/mL (Penicillium digitatum [6]) of 22% and an inhibition at 5 µg/mL (Penicillium digitatum [7]) of 8%.
In the case of `CC(=O)CC1c2ccccc2N=C(n2ccnc2)N1c1ccccc1` (configuration not stated), the IC50 (Penicillium digitatum [2]) is reported as 5.06 µg/mL (≈ 15.3 µM), the inhibition at 1 µg/mL (Penicillium digitatum [3]) is reported as 8% and the inhibition at 50 µg/mL (Penicillium digitatum [4]) is reported as 100%. For the same compound, the inhibition at 10 µg/mL (Penicillium digitatum [6]) was 61% and the inhibition at 5 µg/mL (Penicillium digitatum [7]) was 29%.
`CC(=O)CC1c2ccccc2N=C(n2cncn2)N1C(C)C` (configuration not stated) was tested, and the IC50 (Penicillium digitatum [2]) was over 50 µg/mL and the inhibition at 50 µg/mL (Penicillium digitatum [4]) was 10%.
With `CC(=O)CC1c2ccccc2N=C(n2cncn2)N1c1cccc(C)c1` (configuration not stated) the IC50 (Penicillium digitatum [2]) was 60.1 µg/mL (≈ 174 µM), the inhibition at 1 µg/mL (Penicillium digitatum [3]) was 0% and the inhibition at 50 µg/mL (Penicillium digitatum [4]) was 44%. The inhibition at 10 µg/mL (Penicillium digitatum [6]) was 19% and the inhibition at 5 µg/mL (Penicillium digitatum [7]) was 12%.
Work on `CC(=O)CC1c2cc(Cl)ccc2N=C(n2ccnc2)N1C(C)C` (configuration not stated) yielded an IC50 (Penicillium digitatum [2]) of 128 µg/mL (≈ 387 µM), an inhibition at 1 µg/mL (Penicillium digitatum [3]) of 0% and an inhibition at 50 µg/mL (Penicillium digitatum [4]) of 30%. The inhibition at 10 µg/mL (Penicillium digitatum [6]) was 12% and the inhibition at 5 µg/mL (Penicillium digitatum [7]) was 8%.
Work on `CC(C)(C)C(=O)CC1c2ccccc2N=C(n2cncn2)N1c1ccccc1` (configuration not stated) yielded an IC50 (Penicillium digitatum [2]) of 90 µg/mL (≈ 241 µM), an inhibition at 1 µg/mL (Penicillium digitatum [3]) of 0% and an inhibition at 50 µg/mL (Penicillium digitatum [4]) of 35%. It also gave an inhibition at 10 µg/mL (Penicillium digitatum [6]) of 15% and an inhibition at 5 µg/mL (Penicillium digitatum [7]) of 8%.
`CC(=O)CC1c2ccccc2N=C(n2cncn2)N1c1ccc(F)cc1` (configuration not stated) gave an IC50 (Penicillium digitatum [2]) of over 50 µg/mL and an inhibition at 50 µg/mL (Penicillium digitatum [4]) of 14%.
`CC(=O)CC1c2ccccc2N=C(n2ccnc2)N1c1ccc(F)cc1` (configuration not stated) was tested, and the Kd [1] was 0.976 µM, the IC50 (Penicillium digitatum [2]) was 4.14 µg/mL (≈ 11.9 µM) and the inhibition at 1 µg/mL (Penicillium digitatum [3]) was 9%. It also gave an inhibition at 50 µg/mL (Penicillium digitatum [4]) of 100%, an inhibition at 25 µg/mL (Penicillium digitatum [5]) of 100% and an inhibition at 10 µg/mL (Penicillium digitatum [6]) of 86%. The inhibition at 5 µg/mL (Penicillium digitatum [7]) was 52% and the IC50 (Penicillium digitatum [8]) was 11.9 µM.
With `CC(=O)CC1c2ccccc2N=C(n2cncn2)N1c1ccc(Cl)cc1` (configuration not stated) the IC50 (Penicillium digitatum [2]) was over 50 µg/mL and the inhibition at 50 µg/mL (Penicillium digitatum [4]) was 10%.
In the case of `CC(=O)CC1c2cc(Cl)ccc2N=C(n2ccnc2)N1c1ccc(F)cc1` (configuration not stated), the Kd [1] is reported as 2.4 µM, the IC50 (Penicillium digitatum [2]) is reported as 7.12 µg/mL (≈ 18.6 µM) and the inhibition at 1 µg/mL (Penicillium digitatum [3]) is reported as 9%. For the same compound, the inhibition at 50 µg/mL (Penicillium digitatum [4]) was 100%, the inhibition at 25 µg/mL (Penicillium digitatum [5]) was 100% and the inhibition at 10 µg/mL (Penicillium digitatum [6]) was 64%. The inhibition at 5 µg/mL (Penicillium digitatum [7]) was 21% and the IC50 (Penicillium digitatum [8]) was 18.6 µM.
Work on `CC(=O)CC1c2cc(Cl)ccc2N=C(n2cncn2)N1c1ccccc1` (configuration not stated) yielded an IC50 (Penicillium digitatum [2]) of over 50 µg/mL and an inhibition at 50 µg/mL (Penicillium digitatum [4]) of 8%.
`CC(=O)CC1c2ccccc2N=C(n2ccnc2)N1C(C)C` (configuration not stated) was tested, and the IC50 (Penicillium digitatum [2]) was 126 µg/mL (≈ 425 µM), the inhibition at 1 µg/mL (Penicillium digitatum [3]) was 0% and the inhibition at 50 µg/mL (Penicillium digitatum [4]) was 28%. For the same compound, the inhibition at 10 µg/mL (Penicillium digitatum [6]) was 15% and the inhibition at 5 µg/mL (Penicillium digitatum [7]) was 4%.
`CC(=O)CC1c2cc(Cl)ccc2N=C(n2cncn2)N1C(C)C` (configuration not stated) gave an IC50 (Penicillium digitatum [2]) of over 50 µg/mL and an inhibition at 50 µg/mL (Penicillium digitatum [4]) of 17%.
